Consider 20 molecules from ChEMBL document CHEMBL1150419, “Structure-activity relationships of a peptide inhibitor of the human FcRn:human IgG interaction” (Bioorg Med Chem, 2008).

Bridge positions count the residues as written; N and C are the ends. Square brackets hold non-standard residues; d marks the D form. Peptide text beside a SMILES is read from it. NMeA = CN[C@@H](C)C(=O)O; Dab = NCC[C@H](N)C(=O)O; βAla = NCCC(=O)O

The target in assay [1] is T1, IgG receptor FcRn large subunit p51 (Homo sapiens, UniProt P55899). The experiment in a line: Inhibition of human IgG binding to soluble human FcRn by ELISA. Put shortly:
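Biotinylated soluble human FcRn immobilized on neutravidin plates, incubated with hIgG (3 nM, constant) and peptide at varying concentrations for 2 h at 37 °C. After washing, bound hIgG detected with peroxidase-conjugated hIgG-specific Fab fragments.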
For orientation: ELISA stands for enzyme-linked immunosorbent assay.

Assay [2] concerns the target T1, IgG receptor FcRn large subunit p51. The experiment in a line: Binding affinity to human FcRn at pH 7.4 by surface plasmon resonance assay. In a few lines: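 Soluble human FcRn coupled to the dextran surface of a CM5 chip; peptide dilutions flowed over the chip. Equilibrium response at each dilution plotted against concentration, and Kd fitted with a steady-state affinity model.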
(In general: In SPR one partner is held on a chip, and binding of the other changes the refractive index at the surface.)

Assay [3] has the same target. In words: Binding affinity to human FcRn at pH 6 by surface plasmon resonance assay. In a few lines:
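Soluble human FcRn coupled to the dextran surface of a CM5 chip; peptide dilutions flowed over the chip. The equilibrium response at each dilution was plotted against concentration and fitted to a steady-state affinity model to give Kd.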

T1 sequence (P55899 whole entry, the tested form may be a part): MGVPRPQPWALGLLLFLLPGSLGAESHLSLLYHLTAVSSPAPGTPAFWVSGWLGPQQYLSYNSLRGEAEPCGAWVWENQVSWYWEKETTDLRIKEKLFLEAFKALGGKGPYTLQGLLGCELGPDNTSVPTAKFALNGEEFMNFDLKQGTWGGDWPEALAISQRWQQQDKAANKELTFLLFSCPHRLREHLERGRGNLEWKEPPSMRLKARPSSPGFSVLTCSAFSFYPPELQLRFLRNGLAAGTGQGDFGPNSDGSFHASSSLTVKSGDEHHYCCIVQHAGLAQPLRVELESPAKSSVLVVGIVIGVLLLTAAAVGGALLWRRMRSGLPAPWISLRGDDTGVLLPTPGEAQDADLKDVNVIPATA

What is called IC50 is the concentration that inhibits the measured activity by half. A high value points to weaker potency in that assay. What is called Kd is a measure of binding affinity in units of concentration. Low values mean a tighter complex, high ones a looser complex. `CC(C)C[C@@H](C(=O)N[C@@H](Cc1ccc(O)cc1)C(=O)N1CCC[C@H]1C(=O)N[C@@H](CS)C(=O)O)N(C)C(=O)CN(C)C(=O)CNC(=O)[C@H](Cc1ccccc1)NC(=O)[C@H](Cc1ccsc1)NC(=O)CNC(=O)[C@@H](NC(=O)[C@@H](NC(=O)[C@H](Cc1ccccc1)NC(=O)[C@@H](N)CCCN=C(N)N)C(C)(C)S)[C@@H](C)O` showed an IC50 in assay [1] of 45 µM. Further, the Kd in assay [2] came to 3 µM; in assay [3], 2 µM.
In the case of `CC(C)C[C@@H](C(=O)N[C@@H](Cc1ccc(O)cc1)C(=O)N1CCC[C@H]1C(=O)N[C@@H](CS)C(=O)O)N(C)C(=O)CN(C)C(=O)CNC(=O)[C@H](Cc1ccccc1)NC(=O)[C@H](Cc1cccnc1)NC(=O)CNC(=O)[C@@H](NC(=O)[C@@H](NC(=O)[C@H](Cc1ccccc1)NC(=O)[C@@H](N)CCCNC(=N)N)C(C)(C)S)[C@@H](C)O`, the values for the Kd in assay [2] and in assay [3] were 0.26 µM and 0.064 µM, respectively.
Molecule `CC(C)C[C@@H](C(=O)N[C@@H](Cc1ccc(O)cc1)C(=O)N1CCC[C@H]1C(=O)N[C@@H](CS)C(=O)O)N(C)C(=O)CN(C)C(=O)CNC(=O)[C@H](Cc1ccccc1)NC(=O)[C@H](Cc1ccncc1)NC(=O)CNC(=O)[C@@H](NC(=O)[C@@H](NC(=O)[C@H](Cc1ccccc1)NC(=O)[C@@H](N)CCCNC(=N)N)C(C)(C)S)[C@@H](C)O` gave an IC50 in assay [1] of 1.3 µM. Besides, the results for the Kd in assay [2] and in assay [3] were 0.28 µM and 0.067 µM, respectively.
With `CC(C)C[C@@H](C(=O)N[C@@H](Cc1ccc(O)cc1)C(=O)N1CCC[C@H]1C(=O)N[C@@H](CS)C(=O)O)N(C)C(=O)CN(C)C(=O)CNC(=O)[C@H](Cc1ccccc1)NC(=O)[C@H](Cc1ccc(N=C(N)N)cc1)NC(=O)CNC(=O)[C@@H](NC(=O)[C@@H](NC(=O)[C@H](Cc1ccccc1)NC(=O)[C@@H](N)CCCN=C(N)N)C(C)(C)S)[C@@H](C)O`, the Kd in assay [2] came out at 0.073 µM; in assay [3] it was 0.074 µM.
As to `CC(C)C[C@@H](C(=O)N[C@@H](Cc1ccc(O)cc1)C(=O)N1CCC[C@H]1C(=O)N[C@@H](CS)C(=O)O)N(C)C(=O)CN(C)C(=O)CNC(=O)[C@H](Cc1ccccc1)NC(=O)[C@H](CCCN)NC(=O)CNC(=O)[C@@H](NC(=O)[C@@H](NC(=O)[C@H](Cc1ccccc1)NC(=O)[C@@H](N)CCCNC(=N)N)C(C)(C)S)[C@@H](C)O`, the IC50 in assay [1] was determined as 12 µM. The Kd was 1.2 µM in assay [2] and 1.3 µM in assay [3].
The molecule `CC(C)C[C@@H](C(=O)N[C@@H](Cc1ccc(O)cc1)C(=O)N1CCC[C@H]1C(=O)N[C@@H](CS)C(=O)O)N(C)C(=O)CN(C)C(=O)CNC(=O)[C@H](Cc1ccccc1)NC(=O)[C@H](Cc1ccc(N)cc1)NC(=O)CNC(=O)[C@@H](NC(=O)[C@@H](NC(=O)[C@H](Cc1ccccc1)NC(=O)[C@@H](N)CCCNC(=N)N)C(C)(C)S)[C@@H](C)O` gave an IC50 in assay [1] of 4.6 µM. The molecule also registered a Kd in assay [2] of 1.1 µM.
For `CC(C)C[C@@H]1NC(=O)CNC(=O)CNC(=O)[C@H](Cc2ccccc2)NC(=O)[C@H](Cc2cnc[nH]2)NC(=O)CNC(=O)[C@H]([C@@H](C)O)NC(=O)[C@@H](NC(=O)[C@H](Cc2ccccc2)NC(=O)[C@H](CCCN=C(N)N)NC(=O)[C@@H](N)CCC(N)=O)CSSC[C@@H](C(=O)N[C@@H](CC(N)=O)C(=O)NCC(=O)N2CCC[C@H]2C(=O)O)NC(=O)[C@@H]2CCCN2C(=O)[C@H](Cc2ccc(O)cc2)NC1=O`, the IC50 in assay [1] came out at 36 µM. Also, the Kd was 45 µM in assay [2] and 5.7 µM in assay [3].
The matching figures for `CC(C)C[C@@H](C(=O)N[C@@H](Cc1ccc(O)cc1)C(=O)N1CCC[C@H]1C(=O)N[C@@H](CS)C(=O)O)N(C)C(=O)CN(C)C(=O)CNC(=O)[C@H](Cc1ccccc1)NC(=O)[C@H](CCCNC(=N)N)NC(=O)CNC(=O)[C@@H](NC(=O)[C@@H](NC(=O)[C@H](Cc1ccccc1)NC(=O)[C@@H](N)CCCNC(=N)N)C(C)(C)S)[C@@H](C)O`: 5.5 µM, 0.5 µM and 0.5 µM.
The matching figures for `CC(C)C[C@@H](C(=O)N[C@@H](Cc1ccc(O)cc1)C(=O)N1CCC[C@H]1C(=O)N[C@@H](CS)C(=O)O)N(C)C(=O)CN(C)C(=O)CNC(=O)[C@H](Cc1ccccc1)NC(=O)[C@H](CCCCN)NC(=O)CNC(=O)[C@@H](NC(=O)[C@@H](NC(=O)[C@H](Cc1ccccc1)NC(=O)[C@@H](N)CCCN=C(N)N)C(C)(C)S)[C@@H](C)O`: 40 µM, 1.1 µM and 1.3 µM.
The matching figures for `CC(C)C[C@@H](C(=O)N[C@@H](Cc1ccc(O)cc1)C(=O)N1CCC[C@H]1C(=O)N[C@@H](CS)C(=O)O)N(C)C(=O)CN(C)C(=O)CNC(=O)[C@H](Cc1ccccc1)NC(=O)[C@H](CC1CCNCC1)NC(=O)CNC(=O)[C@@H](NC(=O)[C@@H](NC(=O)[C@H](Cc1ccccc1)NC(=O)[C@@H](N)CCCNC(=N)N)C(C)(C)S)[C@@H](C)O`: 85 µM, 6.4 µM and 5.2 µM.
Turning to `CC[C@H](C)[C@@H]1NC(=O)CNC(=O)CNC(=O)[C@H](Cc2ccccc2)NC(=O)[C@H](Cc2cnc[nH]2)NC(=O)CNC(=O)[C@H]([C@@H](C)O)NC(=O)[C@H](C(C)C)NC(=O)[C@@H](NC(=O)CNC(=O)CNC(=O)CN)CSSC[C@@H](C(=O)N[C@@H](CC(N)=O)C(=O)N[C@@H](Cc2ccc(O)cc2)C(=O)N[C@@H](CCC(N)=O)C(=O)O)NC(=O)[C@H](Cc2ccc(O)cc2)NC1=O` (H-GGGCVTGHFGGIYCNYQ-OH; disulfide 4-14), in assay [1], the concentration for half-maximal inhibition (IC50) worked out at 33 µM. Also, the Kd amounted to 35 µM in assay [2] and 5.2 µM in assay [3].
The matching figures for `CC[C@H](C)[C@H](NC(=O)[C@@H](NC(=O)[C@@H](N)CCCCN)[C@@H](C)CC)C(=O)N[C@H]1CSSC[C@@H](C(=O)N[C@@H](CCC(N)=O)C(=O)NCC(=O)N[C@@H](CCCCN)C(=O)O)NC(=O)[C@H](Cc2ccc(O)cc2)NC(=O)[C@H](CCSC)NC(=O)CNC(=O)CNC(=O)[C@H](Cc2ccccc2)NC(=O)[C@H](Cc2cnc[nH]2)NC(=O)CNC(=O)[C@@H]2CCCN2C(=O)[C@H](CO)NC1=O` (H-KIICSPGHFGGMYCQGK-OH; disulfide 4-14): 64 µM, 78 µM and 22 µM.
As for `CC(C)C[C@H](NC(=O)CNC(=O)CNC(=O)[C@H](C)NC(=O)[C@H](Cc1cnc[nH]1)NC(=O)CNC(=O)[C@@H](NC(=O)[C@H](CS)NC(=O)[C@H](Cc1ccccc1)NC(=O)[C@H](CCCNC(=N)N)NC(=O)[C@@H](N)CCC(N)=O)[C@@H](C)O)C(=O)N[C@@H](Cc1ccc(O)cc1)C(=O)N1CCC[C@H]1C(=O)N[C@@H](CS)C(=O)N[C@@H](CC(N)=O)C(=O)NCC(=O)N1CCC[C@H]1C(=O)O` (H-QRFCTGHAGGLYPCNGP-OH), in assay [1], the IC50 was above 125 µM. This molecule gave a dissociation constant Kd in assay [3] above 250 µM.
In assay [1], `C[C@H](NC(=O)CNC(=O)CNC(=O)[C@H](Cc1ccccc1)NC(=O)[C@H](Cc1cnc[nH]1)NC(=O)CNC(=O)[C@@H](NC(=O)[C@H](CS)NC(=O)[C@H](Cc1ccccc1)NC(=O)[C@H](CCCN=C(N)N)NC(=O)[C@@H](N)CCC(N)=O)[C@@H](C)O)C(=O)N[C@@H](Cc1ccc(O)cc1)C(=O)N1CCC[C@H]1C(=O)N[C@@H](CS)C(=O)N[C@@H](CC(N)=O)C(=O)NCC(=O)N1CCC[C@H]1C(=O)O` (H-QRFCTGHFGGAYPCNGP-OH) came in with an IC50 of 107 µM. In addition, binding in assay [3] was characterised by a dissociation constant (Kd) of 26 µM.
The matching figures for `CC(C)C[C@H](NC(=O)CNC(=O)CNC(=O)[C@H](Cc1ccccc1)NC(=O)[C@H](Cc1cnc[nH]1)NC(=O)CNC(=O)[C@@H](NC(=O)[C@H](CS)NC(=O)[C@H](Cc1ccccc1)NC(=O)[C@H](CCCNC(=N)N)NC(=O)[C@@H](N)CCC(N)=O)[C@@H](C)O)C(=O)N[C@@H](C)C(=O)N1CCC[C@H]1C(=O)N[C@@H](CS)C(=O)N[C@@H](CC(N)=O)C(=O)NCC(=O)N1CCC[C@H]1C(=O)O` (H-QRFCTGHFGGLAPCNGP-OH): above 125 µM and above 250 µM.
In turn, `CC(C)C[C@H](NC(=O)CNC(=O)CNC(=O)[C@H](Cc1ccccc1)NC(=O)[C@H](Cc1cnc[nH]1)NC(=O)CCNC(=O)[C@@H](NC(=O)[C@H](CS)NC(=O)[C@H](Cc1ccccc1)NC(=O)[C@H](CCCNC(=N)N)NC(=O)[C@@H](N)CCC(N)=O)[C@@H](C)O)C(=O)N[C@@H](Cc1ccc(O)cc1)C(=O)N1CCC[C@H]1C(=O)N[C@@H](CS)C(=O)N[C@@H](CC(N)=O)C(=O)NCC(=O)N1CCC[C@H]1C(=O)O` (H-QRFCT[βAla]HFGGLYPCNGP-OH) showed a 50% inhibitory concentration (IC50) in assay [1] above 125 µM. This molecule had an equilibrium dissociation constant (Kd) in assay [3] above 250 µM.
The matching figures for `CC(C)C[C@H](NC(=O)CNC(=O)CNC(=O)[C@H](Cc1ccccc1)NC(=O)[C@H](Cc1cnc[nH]1)NC(=O)CNC(=O)[C@H](C)N(C)C(=O)[C@H](CS)NC(=O)[C@H](Cc1ccccc1)NC(=O)[C@H](CCCNC(=N)N)NC(=O)[C@@H](N)CCC(N)=O)C(=O)N[C@@H](Cc1ccc(O)cc1)C(=O)N1CCC[C@H]1C(=O)N[C@@H](CS)C(=O)N[C@@H](CC(N)=O)C(=O)NCC(=O)N1CCC[C@H]1C(=O)O` (H-QRFC[NMeA]GHFGGLYPCNGP-OH): 169 µM and 18 µM.
The matching figures for `CC(C)C[C@H](NC(=O)CNC(=O)CNC(=O)[C@H](Cc1ccccc1)NC(=O)[C@H](Cc1cnc[nH]1)NC(=O)CNC(=O)[C@@H](NC(=O)[C@H](CCN)NC(=O)[C@H](Cc1ccccc1)NC(=O)[C@H](CCCN=C(N)N)NC(=O)[C@@H](N)CCC(N)=O)[C@@H](C)O)C(=O)N[C@@H](Cc1ccc(O)cc1)C(=O)N1CCC[C@H]1C(=O)N[C@@H](CCC(=O)O)C(=O)N[C@@H](CC(N)=O)C(=O)NCC(=O)N1CCC[C@H]1C(=O)O` (H-QRF[Dab]TGHFGGLYPENGP-OH): 81 µM and 4.8 µM.
H-QRFSTGHFGGLYPSNGP-OH showed an IC50 in assay [1] above 125 µM. In assay [3], this molecule had a Kd of 230 µM.
In assay [1], H-TGHFGGLYP-OH displayed an IC50 above 250 µM. For the same molecule, the Kd in assay [3] was above 250 µM.
